ChEMBL document CHEMBL1938246, “Eudesmane-type sesquiterpene lactones inhibit multiple steps in the NF-κB signaling pathway induced by inflammatory cytokines” (Bioorg Med Chem Lett, 2012)
pIC50: −log10 of the molar value. The source made the active and inactive calls. No cut-off for these calls is given here.

Key:
A549 [1] = assay: (§1) Inhibition of NFkappaB-mediated ICAM1 expression in TNFalpha-stimulated human A549 cells treated 1 hr before TNFalpha challenge measured after 6 hrs by ELISA; assay type: cell-based
Method in brief: (§2)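 A549 cells preincubated 1 h with serial dilutions of compound, then stimulated with IL-1α (0.25 ng/mL) or TNF-α (2.5 ng/mL) for 6 h with compound still present. Cell-surface ICAM-1 (%) by cell ELISA on triplicate cultures. IC50 (µM) is the mean of at least three independent experiments.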

[2] = as §1; assay type: cell-based; method in brief: as §2
A549 [3] = assay: (§3) Inhibition of NFkappaB-mediated ICAM1 expression in IL1alpha-stimulated human A549 cells treated 1 hr before IL1alpha challenge measured after 6 hrs by ELISA; assay type: cell-based; method in brief: as §2
[4] = as §3; assay type: cell-based; method in brief: as §2
[5] = target: T1, NF-kappa-B inhibitor alpha (Homo sapiens) (UniProt P25963); assay: Inhibition of TNF-alpha-induced IkappaBalpha phosphorylation in human A549 cells at 10 to 100 uM incubated for 1 hr prior to TNFalpha challenge measured after 15 mins by Western blot analysis in the presence of proteasome inhibitor MG-132; assay type: cell-based
T1 sequence (whole entry): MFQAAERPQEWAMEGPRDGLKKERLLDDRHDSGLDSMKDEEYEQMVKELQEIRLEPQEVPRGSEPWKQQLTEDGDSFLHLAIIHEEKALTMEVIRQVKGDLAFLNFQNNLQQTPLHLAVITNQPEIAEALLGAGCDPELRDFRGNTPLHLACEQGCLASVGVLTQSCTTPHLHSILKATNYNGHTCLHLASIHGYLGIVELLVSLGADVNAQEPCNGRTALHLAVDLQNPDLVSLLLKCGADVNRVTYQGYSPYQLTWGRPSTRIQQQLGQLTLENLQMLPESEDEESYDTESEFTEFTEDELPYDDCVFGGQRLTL
Method in brief: (§4)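 A549 cells preincubated 1 h with or without the proteasome inhibitor MG-132 (20 µM) or with compound at various concentrations. Then stimulated 15 min with IL-1α (0.25 ng/mL) or TNF-α (2.5 ng/mL), or left unstimulated, with compound present. IκBα phosphorylation then examined.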

[6] = target: T1, NF-kappa-B inhibitor alpha (Homo sapiens); assay: Inhibition of IL1alpha-induced IkappaBalpha phosphorylation in human A549 cells at 10 to 100 uM incubated for 1 hr prior to IL1alpha challenge measured after 15 mins by Western blot analysis in the presence of proteasome inhibitor MG-132; assay type: cell-based; method in brief: as §4
A549 [7] = assay: Inhibition of NFkappaB-mediated ICAM1 protein expression in TNFalpha-stimulated human A549 cells preincubated for 1 hr prior TNFalpha challenge measured after 6 hrs by Western blot analysis; assay type: cell-based
[8] = target: Transcription factor p65 (Homo sapiens) (UniProt Q04206); assay: Inhibition of NF-kappaB p65 nuclear translocation in TNFalpha-stimulated human A549 cells at 30 to 100 uM incubated for 1 hr prior TNFalpha challenge measured after 30 mins by Western blot analysis; assay type: cell-based
Method in brief: (§5)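 A549 cells pretreated 1 h with compound at the stated concentrations, then stimulated 30 min with IL-1α (0.25 ng/mL) or TNF-α. p65 and p50 subunits then assessed for movement from cytoplasm to nucleus.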

A549 [9] = assay: Inhibition of NF-kappaB p50 nuclear translocation in IL1alpha-stimulated human A549 cells at 30 to 100 uM incubated for 1 hr prior IL1alpha challenge measured after 30 mins by Western blot analysis; assay type: cell-based; method in brief: as §5
A549 [10] = assay: Cytotoxicity against human A549 cells after 24 hrs by MTT assay; assay type: cell-based; details: a549, 24 h
Method in brief: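 A549 cells exposed to serial dilutions of compound for 24 h. Viability (%) by MTT assay on triplicate cultures. IC50 (µM) is the mean of four independent experiments.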

A549 [11] = assay: Inhibition of NF-kappaB p50 nuclear translocation in TNFalpha-stimulated human A549 cells at 30 to 100 uM incubated for 1 hr prior TNFalpha challenge measured after 30 mins by Western blot analysis; assay type: cell-based; method in brief: as §5
A549 [12] = assay: Cytotoxicity against human A549 cells at 100 uM up to 7 hrs by MTT assay; assay type: cell-based; details: a549, 7 h
A549 [13] = assay: Inhibition of TNF-alpha-induced IkappaBalpha degradation in human A549 cells at 100 uM incubated for 1 hr prior TNFalpha challenge measured after 15 mins by Western blot analysis; assay type: functional, cell-based
Method in brief: (§6)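 A549 cells preincubated 1 h with compound at the stated concentrations, then given IL-1α (0.25 ng/mL) or TNF-α (2.5 ng/mL). IκBα degradation then monitored.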

A549 [14] = assay: Cytotoxicity against human A549 cells at 100 uM up to 7 hrs by crystal violet staining; assay type: cell-based; details: a549, 7 h
A549 [15] = assay: Cytotoxicity against human A549 cells at 100 to 320 uM after 24 hrs by MTT assay; assay type: cell-based; details: a549, 24 h
A549 [16] = assay: Inhibition of NFkappaB-mediated ICAM1 protein expression in IL1alpha-stimulated human A549 cells preincubated for 1 hr prior IL1alpha challenge measured after 6 hrs by Western blot analysis; assay type: cell-based
[17] = target: Transcription factor p65 (Homo sapiens) (UniProt Q04206); assay: Inhibition of NF-kappaB p65 nuclear translocation in IL1alpha-stimulated human A549 cells at 30 to 100 uM incubated for 1 hr prior IL1alpha challenge measured after 30 mins by Western blot analysis; assay type: cell-based; method in brief: as §5
A549 [18] = assay: Inhibition of IL1alpha-induced IkappaBalpha degradation in human A549 cells at 100 uM incubated for 1 hr prior IL1alpha challenge measured after 15 mins by Western blot analysis; assay type: functional, cell-based; method in brief: as §6
[19] = target: T1, NF-kappa-B inhibitor alpha (Homo sapiens); assay: Inhibition of TNF-alpha-induced IkappaBalpha phosphorylation in human A549 cells at 100 uM incubated for 1 hr prior TNFalpha challenge measured after 15 mins by Western blot analysis in the presence of proteasome inhibitor MG-132; assay type: cell-based; method in brief: as §4
[20] = target: T1, NF-kappa-B inhibitor alpha (Homo sapiens); assay: Inhibition of IL1alpha-induced IkappaBalpha phosphorylation in human A549 cells at 100 uM incubated for 1 hr prior IL1alpha challenge measured after 15 mins by Western blot analysis in the presence of proteasome inhibitor MG-132; assay type: cell-based; method in brief: as §4
[21] = Selectivity ratio of IC50 for human A549 cells to IC50 for NFkappaB-mediated ICAM1 expression in human A549 cells; assay type: ADME, cell-based; details: read-out: Ratio IC50
[22] = target: Transcription factor p65 (Homo sapiens) (UniProt Q04206); assay: Inhibition of NF-kappaB p65 nuclear translocation in IL1alpha-stimulated human A549 cells at 100 uM incubated for 1 hr prior IL1alpha challenge measured after 30 mins by Western blot analysis; assay type: cell-based; method in brief: as §5
A549 [23] = assay: Inhibition of NF-kappaB p50 nuclear translocation in TNFalpha-stimulated human A549 cells at 100 uM incubated for 1 hr prior TNFalpha challenge measured after 30 mins by Western blot analysis; assay type: cell-based; method in brief: as §5
A549 [24] = assay: Inhibition of NF-kappaB p50 nuclear translocation in IL1alpha-stimulated human A549 cells at 100 uM incubated for 1 hr prior IL1alpha challenge measured after 30 mins by Western blot analysis; assay type: cell-based; method in brief: as §5
[25] = target: Transcription factor p65 (Homo sapiens) (UniProt Q04206); assay: Inhibition of NF-kappaB p65 nuclear translocation in TNFalpha-stimulated human A549 cells at 100 uM incubated for 1 hr prior TNFalpha challenge measured after 30 mins by Western blot analysis; assay type: cell-based; method in brief: as §5

Transcription factor p65 (Homo sapiens), sequence (Q04206 whole entry): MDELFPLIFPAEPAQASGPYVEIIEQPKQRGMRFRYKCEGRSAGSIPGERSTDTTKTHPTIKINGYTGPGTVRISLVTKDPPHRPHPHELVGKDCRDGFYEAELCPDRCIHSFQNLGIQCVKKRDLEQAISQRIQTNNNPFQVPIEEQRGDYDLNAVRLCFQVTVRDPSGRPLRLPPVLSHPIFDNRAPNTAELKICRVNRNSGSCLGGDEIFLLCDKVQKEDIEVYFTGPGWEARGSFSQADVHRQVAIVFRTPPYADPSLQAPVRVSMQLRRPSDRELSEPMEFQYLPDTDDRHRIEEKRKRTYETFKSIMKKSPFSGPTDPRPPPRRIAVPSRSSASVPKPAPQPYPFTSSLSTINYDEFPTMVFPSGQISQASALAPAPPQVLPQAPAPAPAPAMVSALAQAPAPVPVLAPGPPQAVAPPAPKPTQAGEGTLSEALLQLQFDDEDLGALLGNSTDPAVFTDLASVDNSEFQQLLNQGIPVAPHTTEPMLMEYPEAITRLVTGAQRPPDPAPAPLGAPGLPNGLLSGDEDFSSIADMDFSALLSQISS

Row | Structure (SMILES) | pIC50 [2] | pIC50 [4] | inhibition [8] | inhibition [17] | inhibition (A549 [1]) | inhibition (A549 [3]) | inhibition (A549 [7]) | inhibition (A549 [9]) | IC50 (A549 [10]) [µM] | inhibition (A549 [11]) | inhibition (A549 [13]) | inhibition (A549 [16]) | inhibition (A549 [18]) | inhibition [19] | inhibition [20] | selectivity ratio [21] | further results
1 | C[C@@H]1C(=O)O[C@H]2[C@H]1CC[C@@]1(C)C[C@@H](Br)C(=O)[C@@H](C)[C@H]21 | 5.34 | 5.00 | Active | Active | Dose-dependent effect | Dose-dependent effect | Dose-dependent effect | Active | > 320 | Active | inactive | Dose-dependent effect | Active |  |  |  | inhibition [5]: Active; inhibition [6]: Active; Activity (A549 [12]): Non-toxic; Activity (A549 [14]): Non-toxic; Activity (A549 [15]): Toxic
2 | C=C1C(=O)O[C@@H]2[C@H]3[C@H](C)[C@@H](O)C=C[C@]3(C)CC[C@@H]12 | 5.21 | 4.64 | Active | Active | Dose-dependent effect | Dose-dependent effect | Dose-dependent effect | Active | 140 | Active | inactive | Dose-dependent effect | inactive | inactive | inactive | 10 | 
3 | C=C1C(=O)O[C@@H]2[C@H]3[C@H](C)C(=O)C=C[C@]3(C)CC[C@@H]12 | 5.37 | 5.00 | Active | Active | Dose-dependent effect | Dose-dependent effect | Dose-dependent effect | Active | 120 | Active | Active | Dose-dependent effect | Active | Active | Active | 10 | 
4 | C=C1C(=O)O[C@@H]2[C@H]3[C@H](C)C(=O)[C@H](Br)C[C@]3(C)CC[C@@H]12 | 5.55 | 5.47 | Active | Active | Dose-dependent effect | Dose-dependent effect | Dose-dependent effect | Active | 88 | Active | Active | Dose-dependent effect | Active | Active | Active | 10 | 
5 | C[C@@H]1C(=O)O[C@H]2[C@H]1CC[C@@]1(C)CCC(=O)[C@@H](C)[C@H]21 | < 3.49 | < 3.49 |  |  | inactive | inactive |  |  | > 320 |  |  |  |  |  |  |  | 

Now from value to compound, other results behind:

Row | pIC50 [2] | pIC50 [4] | inhibition [8] | inhibition [17] | Structure (SMILES) | inhibition (A549 [1]) | inhibition (A549 [3]) | inhibition (A549 [7]) | inhibition (A549 [9]) | IC50 (A549 [10]) [µM] | inhibition (A549 [11]) | inhibition (A549 [13]) | inhibition (A549 [16]) | inhibition (A549 [18]) | inhibition [19] | inhibition [20] | selectivity ratio [21] | further results
6 | 5.37 | 5.21 | Active | Active | C=C1C(=O)O[C@@H]2[C@H]3[C@H](C)C(=O)CC[C@]3(C)CC[C@@H]12 | Dose-dependent effect | Dose-dependent effect | Dose-dependent effect | Active | 110 | Active | Active | Dose-dependent effect | Active | Active | Active | 10 | 
7 | 4.47 | 4.28 |  |  | C[C@@H]1C(=O)O[C@H]2[C@H]1CC[C@@]1(C)C=CC(=O)[C@@H](C)[C@H]21 | Dose-dependent effect | Dose-dependent effect | Dose-dependent effect |  | > 320 |  |  | Dose-dependent effect |  |  |  |  | inhibition [22]: Active; inhibition (A549 [23]): Active; inhibition (A549 [24]): Active; inhibition [25]: Active; Activity (A549 [15]): Toxic
8 | < 3.49 | < 3.49 |  |  | C[C@H]1[C@@H]2[C@H]3OC(=O)[C@@H](C)[C@@H]3CC[C@@]2(C)C=C[C@@H]1O | inactive | inactive |  |  | > 320 |  |  |  |  |  |  |  | 
